# ChEMBL document CHEMBL4033663, “Design, combinatorial synthesis and biological evaluations of novel 3-amino-1'-((1-aryl-1H-1,2,3-triazol-5-yl)methyl)-2'-oxospiro[benzo[a] pyrano[2,3-c]phenazine-1,3'-indoline]-2-carbonitrile antitumor hybrid molecules” (Eur J Med Chem, 2017)
# pIC50: −log10 of the molar value. The source made the active and inactive calls. The calls are words filed in the database; no cut-off is given here.
# Experiments:
# [1] = Drug uptake in mitochondria of human A549 cells at 2 to 8 uM after 30 mins by MitoTracker Red CMXRos dye-based confocal microscopic analysis; format: ADME, cell-based; details: a549, 0.5 h
# Method in brief: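 Live A549 cells were grown for 2 days in confocal dishes. They were then incubated with compound and MitoTracker Red CMXRos in culture medium for 30 min, and localization was imaged by laser-scanning confocal microscopy.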
# A549 [2] = test: Induction of apoptosis in human A549 cells assessed as viable cells at 3 uM after 24 hrs by Annexin V-APC/7-AAD staining-based FACS analysis (reference value: 94.1%); format: functional; details: A549, 24 h, read-out: Activity
# A549 [3] = test: Induction of apoptosis in human A549 cells assessed as increase in cleaved caspase-3 level at 3 to 12 uM after 24 hrs by Western blot analysis; format: functional, cell-based
# Method in brief: (§1)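 A549 cells (3 × 10^5 per dish) were treated for 24 h and lysed in RIPA buffer; protein was measured by BCA. Lysates were run on 12% SDS-PAGE and blotted to nitrocellulose. Blots were blocked in 5% non-fat milk for 2 h at room temperature, then incubated with primary antibodies in TBST overnight at 4 °C. ECL detection was used, with bands normalized to β-actin (mean ± SD, three experiments).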
# A549 [4] = test: Induction of apoptosis in human A549 cells assessed as necrotic cells at 12 uM after 24 hrs by Annexin V-APC/7-AAD staining-based FACS analysis (reference value: 0.032%); format: functional
# A549 [5] = test: Cell cycle arrest in human A549 cells assessed as accumulation at S-phase at 12 uM after 24 hrs by propidium iodide staining-based FACS analysis (reference value: 17.8 %); format: functional
# A549 [6] = test: Cell cycle arrest in human A549 cells assessed as accumulation at S-phase at 3 uM after 24 hrs by propidium iodide staining-based FACS analysis (reference value: 17.8 %); format: functional
# A549 [7] = test: Effect on CDK1 expression in human A549 cells at 3 to 12 uM after 24 hrs by Western blot analysis; format: functional, cell-based; method in brief: as §1
# A549 [8] = test: Induction of apoptosis in human A549 cells assessed as early apoptotic cells at 3 uM after 24 hrs by Annexin V-APC/7-AAD staining-based FACS analysis (reference value: 5.82%); format: functional
# A549 [9] = test: Down regulation of cyclin E expression in human A549 cells after 24 hrs by Western blot analysis; format: functional, cell-based; method in brief: as §1
# A549 [10] = test: Induction of apoptosis in human A549 cells assessed as late apoptotic cells at 6 uM after 24 hrs by Annexin V-APC/7-AAD staining-based FACS analysis (reference value: 0.01%); format: functional
# A549 [11] = test: Down regulation of CDK2 expression in human A549 cells after 24 hrs by Western blot analysis; format: functional, cell-based; method in brief: as §1
# A549 [12] = test: Induction of apoptosis in human A549 cells assessed as increase in cleaved caspase-9 level at 3 to 12 uM after 24 hrs by Western blot analysis; format: functional, cell-based; method in brief: as §1
# HCT-116 = test: Antiproliferative activity against human HCT116 cells after 48 hrs by MTT assay; format: functional, cell-based; details: HCT-116, 48 h
# A549 [13] = test: Antiproliferative activity against human A549 cells after 48 hrs by MTT assay; format: functional, cell-based; details: A549, 48 h
# A549 [14] = test: Induction of apoptosis in human A549 cells assessed as late apoptotic cells at 3 uM after 24 hrs by Annexin V-APC/7-AAD staining-based FACS analysis (reference value: 0.01%); format: functional
# A549 [15] = test: Induction of apoptosis in human A549 cells assessed as early apoptotic cells at 6 uM after 24 hrs by Annexin V-APC/7-AAD staining-based FACS analysis (reference value: 5.82%); format: functional
# L02 = test: Antiproliferative activity against human L02 cells after 48 hrs by MTT assay; format: cell-based; details: L02, 48 h
# MCF7 = test: Antiproliferative activity against human MCF7 cells after 48 hrs by MTT assay; format: functional, cell-based; details: MCF7, 48 h
# A549 [16] = test: Induction of apoptosis in human A549 cells assessed as viable cells at 6 uM after 24 hrs by Annexin V-APC/7-AAD staining-based FACS analysis (reference value: 94.1%); format: functional; details: A549, 24 h, read-out: Activity
# A549 [17] = test: Induction of apoptosis in human A549 cells assessed as viable cells at 12 uM after 24 hrs by Annexin V-APC/7-AAD staining-based FACS analysis (reference value: 94.1%); format: functional; details: A549, 24 h, read-out: Activity
# A549 [18] = test: Induction of apoptosis in human A549 cells assessed as increase in Bax/Bcl-2 ratio after 24 hrs by Western blot analysis; format: functional, cell-based; method in brief: as §1
# A549 [19] = test: Up regulation of p53 expression in human A549 cells at 3 to 12 uM after 24 hrs by Western blot analysis; format: functional, cell-based; method in brief: as §1
# A549 [20] = test: Up regulation of p21 expression in human A549 cells at 3 to 12 uM after 24 hrs by Western blot analysis; format: functional, cell-based; method in brief: as §1
# A549 [21] = test: Effect on cyclin B expression in human A549 cells at 3 to 12 uM after 24 hrs by Western blot analysis; format: functional, cell-based; method in brief: as §1
# A549 [22] = test: Cell cycle arrest in human A549 cells assessed as accumulation at S-phase at 6 uM after 24 hrs by propidium iodide staining-based FACS analysis (reference value: 17.8 %); format: functional
# HUVEC = test: Antiproliferative activity against human HUVEC cells after 48 hrs by MTT assay; format: cell-based
# A549 [23] = test: Induction of apoptosis in human A549 cells assessed as necrotic cells at 3 uM after 24 hrs by Annexin V-APC/7-AAD staining-based FACS analysis (reference value: 0.032%); format: functional
# A549 [24] = test: Induction of reactive oxygen species generation in human A549 cells by MitoSOX Red dye-based FACS analysis; format: functional, cell-based
# Method in brief: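 Treated A549 cells were stained with a kit dye that distinguishes ROS(−) and ROS(+) populations. Percentages of each population were measured by flow cytometry.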
# A549 [25] = test: Effect on cyclin D expression in human A549 cells at 3 to 12 uM after 24 hrs by Western blot analysis; format: functional, cell-based; method in brief: as §1
# A549 [26] = test: Induction of apoptosis in human A549 cells assessed as late apoptotic cells at 12 uM after 24 hrs by Annexin V-APC/7-AAD staining-based FACS analysis (reference value: 0.01%); format: functional
# A549 [27] = test: Induction of apoptosis in human A549 cells assessed as early apoptotic cells at 12 uM after 24 hrs by Annexin V-APC/7-AAD staining-based FACS analysis (reference value: 5.82%); format: functional
# A549 [28] = test: Induction of apoptosis in human A549 cells assessed as necrotic cells at 6 uM after 24 hrs by Annexin V-APC/7-AAD staining-based FACS analysis (reference value: 0.032%); format: functional
# HepG2 = test: Antiproliferative activity against human HepG2 cells after 48 hrs by MTT assay; format: functional, cell-based; details: HepG2, 48 h
smiles,measurement,setting,value
N#CC1=C(N)Oc2c(N)cc3nc4ccccc4nc3c2C12C(=O)N(Cc1cnnn1-c1cccc(C(F)(F)F)c1)c1ccccc12 (stereo not drawn),Drug uptake,[1],Active
same,viability at 3 µM,A549 [2],91%
same,Activity,A549 [3],Active
same,Activity,A549 [4],3.21%
same,Activity,A549 [5],51.1%
same,Activity,A549 [6],30.5%
same,Activity,A549 [7],inactive
same,Activity,A549 [8],8.89%
same,Activity,A549 [9],Dose-dependent effect
same,Activity,A549 [10],0.053%
same,Activity,A549 [11],Dose-dependent effect
same,Activity,A549 [12],Active
same,pIC50,HCT-116,4.72
same,pIC50,A549 [13],5.27
same,Activity,A549 [14],0.031%
same,Activity,A549 [15],11.2%
same,pIC50,L02,4.42
same,pIC50,MCF7,4.50
same,viability at 6 µM,A549 [16],88.6%
same,viability at 12 µM,A549 [17],55.9%
same,Activity,A549 [18],Dose-dependent effect
same,Activity,A549 [19],Active
same,Activity,A549 [20],Active
same,Activity,A549 [21],inactive
same,Activity,A549 [22],41.7%
same,pIC50,HUVEC,< 4.30
same,Activity,A549 [23],0.052%
same,Activity,A549 [24],Dose-dependent effect
same,Activity,A549 [25],inactive
same,Activity,A549 [26],2.32%
same,Activity,A549 [27],38.5%
same,Activity,A549 [28],0.127%
same,pIC50,HepG2,4.80
